Reference: ChEMBL document CHEMBL4152207, “Discovery of potent and selective BRD4 inhibitors capable of blocking TLR3-induced acute airway inflammation” (Eur J Med Chem, 2018)
The source made the active and inactive calls. The rule behind the calls is not given here.

Key:
[1] = Total clearance in rat at 10 mg/kg, iv; format: ADME, organism-based; conditions: in vivo
Mus musculus [2] = assay: Anti-inflammatory activity in poly(I:C)-induced airway inflammation C57BL/6 mouse model assessed as reduction in neutrophils recruitment into bronchoalveolar lavage fluid at 10 mg/kg, ip administered 1 day prior to poly(I:C) stimulation and redosed on day 2 followed by poly(I:C) stimulation by trypan blue staining-based hemocytometric analysis; format: functional, organism-based
Mus musculus [3] = assay: Hepatotoxicity in mouse at 1 to 50 mg/kg, ip dosed daily for 1 month by histological analysis; format: toxicity, organism-based; conditions: in vivo
Rattus norvegicus = species on record: Rattus norvegicus; assay: Displacement of [3H]flunitrazepam from rat brain central BZD at 10 uM after 60 mins by radioligand binding assay relative to control
Mus musculus [4] = assay: Renal toxicity in mouse at 1 to 50 mg/kg, ip dosed daily for 1 month by histological analysis; format: organism-based; conditions: in vivo
[5] = target: Glutamate [NMDA] receptor (Homo sapiens) (UniProt Q05586+Q12879+Q13224+O15399+O60391+Q14957+Q8TCU5); assay: Binding affinity to NMDA receptor (unknown origin) at 10 uM by antgonist radioligand assay relative to control; format: protein-complex assay
[6] = target: D(1A) dopamine receptor (Homo sapiens) (UniProt P21728); assay: Displacement of [3H]-SCH 23390 from human recombinant dopamine D1 receptor at 10 uM after 60 mins by scintillation counting analysis relative to control
Mus musculus [7] = assay: Hepatotoxicity in mouse assessed as effect on ALKP level at 1 to 50 mg/kg, ip dosed daily for 1 month; format: toxicity, organism-based; conditions: in vivo
Summary of the method: (§1)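 Groups of n = 5 mice were dosed daily at 1-50 mg/kg for one month. Liver function markers (albumin, globulin, ALK, ALT) were measured alongside body weight, blood counts and renal markers.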

[8] = target: Histamine H1 receptor (Homo sapiens) (UniProt P35367); assay: Displacement of [3H]pyrilamine from human recombinant histamine H1 receptor at 10 uM after 60 mins by scintillation counting analysis relative to control
[9] = Half life in rat at 10 mg/kg, iv; format: ADME, organism-based; conditions: in vivo
Mus musculus [10] = assay: Toxicity in mouse assessed as effect on platelet level at 1 to 50 mg/kg, ip dosed daily for 1 month; format: organism-based; conditions: in vivo
Mus musculus [11] = assay: Hepatotoxicity in mouse assessed as effect on albumin level at 1 to 50 mg/kg, ip dosed daily for 1 month; format: toxicity, organism-based; conditions: in vivo; summary of the method: as §1
[12] = target: Mu-type opioid receptor (Homo sapiens) (UniProt P35372); assay: Displacement of [3H]DAMGO from human recombinant mu opioid receptor at 10 uM after 120 mins by scintillation counting analysis relative to control
Mus musculus [13] = assay: Renal toxicity in mouse assessed as effect on CRE level at 1 to 50 mg/kg, ip dosed daily for 1 month; format: organism-based; conditions: in vivo
[14] = target: 3',5'-cyclic-AMP phosphodiesterase 4D (Homo sapiens) (UniProt Q08499); assay: Displacement of [3H]cAMP from human recombinant PDE4D2 at 10 uM after 20 mins by scintillation counting analysis relative to control
[15] = target: 5-hydroxytryptamine receptor 1B (Homo sapiens) (UniProt P28222); assay: Displacement of [125I]-CYP from human 5-HT1B receptor at 10 uM after 120 mins by scintillation counting analysis relative to control
[16] = target: Cannabinoid receptor 1 (Homo sapiens) (UniProt P21554); assay: Displacement of [3H]CP 55940 from human recombinant CB1 receptor at 10 uM after 120 mins by scintillation counting analysis relative to control
Mus musculus [17] = assay: Hepatotoxicity in mouse assessed as effect on globulin level at 1 to 50 mg/kg, ip dosed daily for 1 month; format: toxicity, organism-based; conditions: in vivo; summary of the method: as §1
Mus musculus [18] = assay: Anti-inflammatory activity in poly(I:C)-induced airway inflammation C57BL/6 mouse model assessed as reduction in mIL6 expression in lung at 10 mg/kg, ip administered 1 day prior to poly(I:C) stimulation and redosed on day 2 followed by poly(I:C) stimulation; format: functional, organism-based
Summary of the method: (§2)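 Male C57BL/6J mice, 12 weeks old, were given 10 mg/kg i.p. one day before stimulation. The next day they got a second dose, immediately followed by intranasal poly(I:C) (300 μg in 50 μL PBS) or PBS alone. Compound was taken up in DMSO and diluted in 10% hydroxypropyl β-cyclodextrin in PBS. Mice were euthanized one day later and lung tissue was collected for cytokine expression.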

Mus musculus [19] = assay: Anti-inflammatory activity in poly(I:C)-induced airway inflammation C57BL/6 mouse model assessed as reduction in mKC expression in lung at 10 mg/kg, ip administered 1 day prior to poly(I:C) stimulation and redosed on day 2 followed by poly(I:C) stimulation; format: functional, organism-based; summary of the method: as §2
Mus musculus [20] = assay: Anti-inflammatory activity in poly(I:C)-induced airway inflammation C57BL/6 mouse model assessed as reduction in mISG54 expression in lung at 10 mg/kg, ip administered 1 day prior to poly(I:C) stimulation and redosed on day 2 followed by poly(I:C) stimulation; format: functional, organism-based; summary of the method: as §2
Mus musculus [21] = assay: Toxicity in mouse assessed as effect on nuetrophils level at 1 to 50 mg/kg, ip dosed daily for 1 month; format: organism-based; conditions: in vivo
Mus musculus [22] = assay: Renal toxicity in mouse assessed as effect on BUN level at 1 to 50 mg/kg, ip dosed daily for 1 month; format: organism-based; conditions: in vivo
[23] = target: cGMP-inhibited 3',5'-cyclic phosphodiesterase 3A (Homo sapiens) (UniProt Q14432); assay: Displacement of [3H]cAMP from human recombinant PDE3A at 10 uM after 20 mins by scintillation counting analysis relative to control
[24] = AUC (0 to t) in rat at 10 mg/kg, iv; format: ADME, organism-based; conditions: in vivo
[25] = target: Kappa-type opioid receptor (Homo sapiens) (UniProt P41145); assay: Displacement of [3H]U69593 from human kappa opioid receptor at 10 uM after 60 mins by scintillation counting analysis relative to control
[26] = target: Muscarinic acetylcholine receptor M1 (Homo sapiens) (UniProt P11229); assay: Displacement of [125I]pirenzepine from human recombinant M1 receptor at 10 uM after 60 mins by scintillation counting analysis relative to control
[27] = target: Alpha-2A adrenergic receptor (Homo sapiens) (UniProt P08913); assay: Binding affinity to adrenergic alpha2A receptor (unknown origin) at 10 uM by agonist radioligand assay relative to control
[28] = target: Muscarinic acetylcholine receptor M2 (Homo sapiens) (UniProt P08172); assay: Displacement of [3H]AF-DX 384 from human recombinant M2 receptor at 10 uM after 60 mins by scintillation counting analysis relative to control
[29] = target: Muscarinic acetylcholine receptor M3 (Homo sapiens) (UniProt P20309); assay: Displacement of [3H]4-DAMP from human recombinant M3 receptor at 10 uM after 60 mins by scintillation counting analysis relative to control
[30] = target: Adenosine receptor A2a (Homo sapiens) (UniProt P29274); assay: Displacement of [3H]-CGS 21680 from human recombinant adenosine A2A receptor at 10 uM after 120 mins by scintillation counting analysis relative to control
[31] = target: Beta-1 adrenergic receptor (Homo sapiens) (UniProt P08588); assay: Displacement of [3H](-)CGP 12177 from human beta1 adrenoceptor at 10 uM after 60 mins by scintillation counting analysis relative to control

Alpha-2A adrenergic receptor (Homo sapiens), sequence (P08913 whole entry): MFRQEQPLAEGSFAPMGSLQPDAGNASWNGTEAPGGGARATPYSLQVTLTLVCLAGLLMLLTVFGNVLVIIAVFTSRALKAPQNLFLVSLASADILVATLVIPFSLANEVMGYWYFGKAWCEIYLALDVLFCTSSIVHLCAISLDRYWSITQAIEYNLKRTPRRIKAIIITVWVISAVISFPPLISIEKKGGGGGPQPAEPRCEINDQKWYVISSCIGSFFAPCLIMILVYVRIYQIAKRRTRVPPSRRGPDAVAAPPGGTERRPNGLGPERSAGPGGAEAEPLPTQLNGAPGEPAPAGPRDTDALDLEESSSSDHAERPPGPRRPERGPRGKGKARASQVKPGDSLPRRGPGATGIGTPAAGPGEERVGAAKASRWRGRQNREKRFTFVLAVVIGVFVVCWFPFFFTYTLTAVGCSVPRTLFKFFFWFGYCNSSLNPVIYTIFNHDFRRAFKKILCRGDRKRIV
Muscarinic acetylcholine receptor M3 (Homo sapiens), sequence (P20309 whole entry, looked up): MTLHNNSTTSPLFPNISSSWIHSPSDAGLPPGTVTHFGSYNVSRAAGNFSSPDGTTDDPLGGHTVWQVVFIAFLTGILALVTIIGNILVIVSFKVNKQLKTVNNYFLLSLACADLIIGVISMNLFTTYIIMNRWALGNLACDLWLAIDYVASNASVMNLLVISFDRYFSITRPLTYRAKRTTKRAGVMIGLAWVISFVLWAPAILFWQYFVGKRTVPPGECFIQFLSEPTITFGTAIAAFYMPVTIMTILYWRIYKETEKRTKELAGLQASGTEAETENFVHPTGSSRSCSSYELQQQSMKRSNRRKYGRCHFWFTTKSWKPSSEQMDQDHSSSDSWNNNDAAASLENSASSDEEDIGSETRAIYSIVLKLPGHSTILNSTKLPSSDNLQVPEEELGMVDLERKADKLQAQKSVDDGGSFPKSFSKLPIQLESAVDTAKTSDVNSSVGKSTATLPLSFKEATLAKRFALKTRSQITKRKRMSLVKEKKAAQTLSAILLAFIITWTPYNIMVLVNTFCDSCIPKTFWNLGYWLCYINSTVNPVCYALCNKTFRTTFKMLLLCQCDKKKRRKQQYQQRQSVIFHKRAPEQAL
3',5'-cyclic-AMP phosphodiesterase 4D (Homo sapiens), sequence (Q08499 whole entry): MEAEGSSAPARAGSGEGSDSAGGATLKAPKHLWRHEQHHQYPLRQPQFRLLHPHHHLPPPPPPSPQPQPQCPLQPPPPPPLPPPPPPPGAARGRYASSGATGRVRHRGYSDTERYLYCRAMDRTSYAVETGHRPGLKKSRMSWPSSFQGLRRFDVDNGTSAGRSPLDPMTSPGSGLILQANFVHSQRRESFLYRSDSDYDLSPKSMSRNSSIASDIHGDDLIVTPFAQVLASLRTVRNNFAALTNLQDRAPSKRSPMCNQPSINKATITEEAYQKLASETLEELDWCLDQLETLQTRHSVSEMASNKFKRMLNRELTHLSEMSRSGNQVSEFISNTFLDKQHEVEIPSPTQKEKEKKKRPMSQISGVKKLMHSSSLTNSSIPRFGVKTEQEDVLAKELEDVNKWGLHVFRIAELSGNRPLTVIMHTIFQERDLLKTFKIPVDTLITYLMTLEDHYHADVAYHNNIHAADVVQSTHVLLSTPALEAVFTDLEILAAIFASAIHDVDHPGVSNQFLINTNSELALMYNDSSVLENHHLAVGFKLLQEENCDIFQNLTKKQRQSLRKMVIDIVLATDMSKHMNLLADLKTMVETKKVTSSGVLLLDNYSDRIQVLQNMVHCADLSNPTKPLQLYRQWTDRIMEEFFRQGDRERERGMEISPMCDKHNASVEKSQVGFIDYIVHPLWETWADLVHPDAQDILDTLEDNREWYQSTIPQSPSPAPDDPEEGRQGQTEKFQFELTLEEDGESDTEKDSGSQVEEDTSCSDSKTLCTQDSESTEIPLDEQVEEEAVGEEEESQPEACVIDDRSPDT
Cannabinoid receptor 1 (Homo sapiens), sequence (P21554 whole entry): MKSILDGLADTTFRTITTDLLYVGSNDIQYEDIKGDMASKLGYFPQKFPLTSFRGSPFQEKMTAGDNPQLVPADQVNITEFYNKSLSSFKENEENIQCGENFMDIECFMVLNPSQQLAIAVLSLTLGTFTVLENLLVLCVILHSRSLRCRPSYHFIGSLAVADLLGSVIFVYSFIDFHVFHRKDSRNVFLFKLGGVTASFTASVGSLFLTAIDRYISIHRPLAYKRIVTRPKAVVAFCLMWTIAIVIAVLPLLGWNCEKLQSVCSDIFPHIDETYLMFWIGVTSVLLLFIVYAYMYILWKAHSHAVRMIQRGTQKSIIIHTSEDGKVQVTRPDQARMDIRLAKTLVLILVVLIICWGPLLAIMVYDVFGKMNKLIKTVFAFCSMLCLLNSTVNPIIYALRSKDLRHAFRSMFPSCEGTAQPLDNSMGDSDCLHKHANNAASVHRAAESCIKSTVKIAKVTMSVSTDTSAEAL
Adenosine receptor A2a (Homo sapiens), sequence (P29274 whole entry): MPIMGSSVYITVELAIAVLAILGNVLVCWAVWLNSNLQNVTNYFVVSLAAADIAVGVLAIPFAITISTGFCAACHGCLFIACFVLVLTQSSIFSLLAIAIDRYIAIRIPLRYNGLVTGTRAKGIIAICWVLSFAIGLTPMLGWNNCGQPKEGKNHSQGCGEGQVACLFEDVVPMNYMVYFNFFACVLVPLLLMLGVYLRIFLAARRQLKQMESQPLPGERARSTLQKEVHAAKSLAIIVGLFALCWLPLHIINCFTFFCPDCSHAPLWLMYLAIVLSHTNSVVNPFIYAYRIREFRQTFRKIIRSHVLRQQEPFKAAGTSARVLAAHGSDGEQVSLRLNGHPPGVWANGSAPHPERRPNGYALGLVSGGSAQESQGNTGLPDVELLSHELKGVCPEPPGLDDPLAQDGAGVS
Histamine H1 receptor (Homo sapiens), sequence (P35367 whole entry): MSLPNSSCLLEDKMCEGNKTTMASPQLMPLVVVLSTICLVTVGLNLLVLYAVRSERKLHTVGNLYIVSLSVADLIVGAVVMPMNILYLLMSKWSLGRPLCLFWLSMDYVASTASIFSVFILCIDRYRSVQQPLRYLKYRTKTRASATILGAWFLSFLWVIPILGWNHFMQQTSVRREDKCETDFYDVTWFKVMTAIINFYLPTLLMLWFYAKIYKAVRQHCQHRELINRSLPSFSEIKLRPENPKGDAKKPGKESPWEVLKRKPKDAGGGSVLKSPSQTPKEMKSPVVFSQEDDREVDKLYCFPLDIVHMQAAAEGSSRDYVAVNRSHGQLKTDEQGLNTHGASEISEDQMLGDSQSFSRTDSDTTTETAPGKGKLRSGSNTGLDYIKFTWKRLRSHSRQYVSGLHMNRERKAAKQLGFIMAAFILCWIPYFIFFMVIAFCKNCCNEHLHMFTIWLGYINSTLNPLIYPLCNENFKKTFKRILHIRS
Muscarinic acetylcholine receptor M1 (Homo sapiens), sequence (P11229 whole entry): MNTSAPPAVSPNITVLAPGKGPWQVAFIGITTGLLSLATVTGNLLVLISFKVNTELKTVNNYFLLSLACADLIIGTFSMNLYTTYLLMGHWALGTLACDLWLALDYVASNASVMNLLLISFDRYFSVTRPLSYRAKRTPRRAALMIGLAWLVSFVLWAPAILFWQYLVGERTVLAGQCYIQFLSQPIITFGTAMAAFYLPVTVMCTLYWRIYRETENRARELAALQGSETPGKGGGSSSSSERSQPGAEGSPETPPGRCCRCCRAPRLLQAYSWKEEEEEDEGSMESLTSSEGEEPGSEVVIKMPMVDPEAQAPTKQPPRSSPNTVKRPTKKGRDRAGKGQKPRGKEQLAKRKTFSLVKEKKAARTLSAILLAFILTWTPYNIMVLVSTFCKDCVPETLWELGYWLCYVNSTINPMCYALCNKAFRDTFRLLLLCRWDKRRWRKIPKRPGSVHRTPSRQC
5-hydroxytryptamine receptor 1B (Homo sapiens), sequence (P28222 whole entry): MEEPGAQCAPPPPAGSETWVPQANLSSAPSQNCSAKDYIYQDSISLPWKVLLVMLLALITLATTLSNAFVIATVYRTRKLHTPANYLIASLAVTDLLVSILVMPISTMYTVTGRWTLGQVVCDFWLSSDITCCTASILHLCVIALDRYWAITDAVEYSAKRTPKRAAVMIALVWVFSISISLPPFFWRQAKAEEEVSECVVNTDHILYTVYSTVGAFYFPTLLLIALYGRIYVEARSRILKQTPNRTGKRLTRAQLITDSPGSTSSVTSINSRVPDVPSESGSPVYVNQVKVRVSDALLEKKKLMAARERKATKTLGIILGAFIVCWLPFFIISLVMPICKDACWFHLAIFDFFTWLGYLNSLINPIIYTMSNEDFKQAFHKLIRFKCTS
Kappa-type opioid receptor (Homo sapiens), sequence (P41145 whole entry): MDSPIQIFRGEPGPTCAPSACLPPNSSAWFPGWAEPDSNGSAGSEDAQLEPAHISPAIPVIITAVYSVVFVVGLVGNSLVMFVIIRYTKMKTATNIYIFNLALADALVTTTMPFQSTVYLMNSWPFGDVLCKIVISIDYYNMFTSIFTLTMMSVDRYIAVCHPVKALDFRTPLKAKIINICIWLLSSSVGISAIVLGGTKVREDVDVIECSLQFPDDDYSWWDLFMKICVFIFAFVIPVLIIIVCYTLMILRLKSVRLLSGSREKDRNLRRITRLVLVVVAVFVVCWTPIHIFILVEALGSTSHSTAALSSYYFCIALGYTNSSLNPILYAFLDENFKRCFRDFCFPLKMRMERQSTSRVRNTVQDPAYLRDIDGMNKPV
Muscarinic acetylcholine receptor M2 (Homo sapiens), sequence (P08172 whole entry): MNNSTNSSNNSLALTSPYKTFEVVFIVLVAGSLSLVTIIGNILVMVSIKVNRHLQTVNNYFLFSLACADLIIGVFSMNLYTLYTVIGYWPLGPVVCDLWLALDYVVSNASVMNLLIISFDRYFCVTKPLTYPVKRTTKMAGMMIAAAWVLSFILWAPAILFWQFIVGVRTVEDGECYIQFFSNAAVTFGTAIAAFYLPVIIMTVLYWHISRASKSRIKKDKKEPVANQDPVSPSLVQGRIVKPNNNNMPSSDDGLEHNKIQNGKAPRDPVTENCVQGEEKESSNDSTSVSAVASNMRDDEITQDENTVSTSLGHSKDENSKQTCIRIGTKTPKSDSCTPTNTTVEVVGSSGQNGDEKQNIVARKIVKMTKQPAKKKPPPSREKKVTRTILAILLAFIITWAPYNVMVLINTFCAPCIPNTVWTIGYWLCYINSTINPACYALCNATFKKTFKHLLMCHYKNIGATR

With `Cc1cc(/N=N/c2ccc(S(=O)(=O)NC3CCCC3)cc2)c(N)cc1O` the clearance [1] was 14.7 mL/min/kg, the Activity (Mus musculus [2]) was “Active” and the Activity (Mus musculus [3]) was “Non-Toxic”. For the same compound, the Activity (Rattus norvegicus) was 8.3%, the Activity (Mus musculus [4]) was “Non-Toxic” and the Activity [5] was 17%. The Activity [6] was 21.9%, the Activity (Mus musculus [7]) was “Non-Toxic” and the Activity [8] was 7.1%. For the same compound, the half-life [9] was 49.8 min, the Activity (Mus musculus [10]) was “Non-Toxic” and the Activity (Mus musculus [11]) was “Non-Toxic”. The Activity [12] was 17.4%, the Activity (Mus musculus [13]) was “Non-Toxic” and the Activity [14] was 39.4%. For the same compound, the Activity [15] was -9.6%, the Activity [16] was 24.7% and the Activity (Mus musculus [17]) was “Non-Toxic”. For the same compound, the Activity (Mus musculus [18]) was “Active”, the Activity (Mus musculus [19]) was “Active” and the Activity (Mus musculus [20]) was “Active”. For the same compound, the Activity (Mus musculus [21]) was “Non-Toxic”, the Activity (Mus musculus [22]) was “Non-Toxic” and the Activity [23] was 46%. It also gave an AUC(0-t) [24] of 11400 ng·h/mL, an Activity [25] of 8.9% and an Activity [26] of -1.5%. It also gave an Activity [27] of 3%, an Activity [28] of 21.6% and an Activity [29] of 4.8%. It also gave an Activity [30] of 38.1% and an Activity [31] of 7.4%.
